Source: ChEMBL document CHEMBL1154743, “A novel potent nicotinamide phosphoribosyltransferase inhibitor synthesized via click chemistry” (J Med Chem, 2010)
The source made the active and inactive calls. The rule behind the calls is not given here.

Tests used:
BT-549 = experiment: Growth inhibition of human BT549 cells by sulforhodamine B assay; format: functional
PC-3 = experiment: Growth inhibition of human PC3 cells by sulforhodamine B assay; format: functional
COLO 205 = experiment: Growth inhibition of human COLO205 cells by sulforhodamine B assay; format: functional
SNB-75 = experiment: Growth inhibition of human SNB75 cells by sulforhodamine B assay; format: functional
RXF 393 = experiment: Growth inhibition of human RXF393 cells by sulforhodamine B assay; format: functional
NCI-H460 = experiment: Growth inhibition of human NCI-H460 cells by sulforhodamine B assay; format: functional
OVCAR-4 = experiment: Growth inhibition of human OVCAR4 cells by sulforhodamine B assay; format: functional
HCT-116 = experiment: Growth inhibition of human HCT116 cells by sulforhodamine B assay; format: functional
[1] = Growth inhibition of human […] cells by sulforhodamine B assay; format: functional
NCI-H23 = experiment: Growth inhibition of human NCI-H23 cells by sulforhodamine B assay; format: functional
UACC-257 = experiment: Growth inhibition of human UACC257 cells by sulforhodamine B assay; format: functional
SNB-19 = experiment: Growth inhibition of human SNB19 cells by sulforhodamine B assay; format: functional
UACC-62 = experiment: Growth inhibition of human UACC62 cells by sulforhodamine B assay; format: functional
OVCAR-3 = experiment: Growth inhibition of human OVCAR-3 cells by sulforhodamine B assay; format: functional
HOP-92 = experiment: Growth inhibition of human HOP92 cells by sulforhodamine B assay; format: functional
OVCAR-5 = experiment: Growth inhibition of human OVCAR5 cells by sulforhodamine B assay; format: functional
SH-SY5Y [2] = experiment: Cytotoxicity against human SH-SY5Y cells assessed as cell viability after 48 hrs by MTT assay relative to control; format: functional
Procedure, shortened: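 SH-SY5Y cells incubated with compound for 48 h and viability measured by MTT. Values are mean ± SEM of 8-12 determinations.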

U-251 = experiment: Growth inhibition of human U251 cells by sulforhodamine B assay; format: functional
NCI/ADR-RES = experiment: Growth inhibition of human NCI/ADR-RES cells by sulforhodamine B assay; format: functional
HCC 2998 = experiment: Growth inhibition of human HCC2998 cells by sulforhodamine B assay; format: functional
SF-268 = experiment: Growth inhibition of human SF268 cells by sulforhodamine B assay; format: functional
MDA-MB-231 = experiment: Growth inhibition of human MDA-MB-231 cells by sulforhodamine B assay; format: functional
SH-SY5Y [3] = experiment: Cytotoxicity against human SH-SY5Y cells assessed as reduction of total cellular NAD(P) level at 300 nM relative to control; format: functional; parameters: scale not given: the % may be the effect or the level left
Procedure, shortened: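 Total cellular NAD levels in SH-SY5Y cells screened at a single fixed concentration of 300 nM. Expressed relative to control, n = 10.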

SH-SY5Y [4] = experiment: Induction of autophagy in human SH-SY5Y cells expressing EGFP-LC3 assessed as colocalization of autophagic vacuoles with lysosomes in acidic compartment of cell at 10 nM; format: functional, cell-based
LOX IMVI = experiment: Growth inhibition of human LOXIMVI cells by sulforhodamine B assay; format: functional
SF-295 = experiment: Growth inhibition of human SF295 cells by sulforhodamine B assay; format: functional
[5] = Growth inhibition of human Hs 578T cells by sulforhodamine B assay; format: functional
CCRF-CEM = experiment: Growth inhibition of human CCRF-CEM cells by sulforhodamine B assay; format: functional
SK-MEL-28 = experiment: Growth inhibition of human SK-MEL-28 cells by sulforhodamine B assay; format: functional
DU-145 = experiment: Growth inhibition of human DU145 cells by sulforhodamine B assay; format: functional
HOP-62 = experiment: Growth inhibition of human HOP62 cells by sulforhodamine B assay; format: functional
M14 = experiment: Growth inhibition of human M14 cells by sulforhodamine B assay; format: functional
MDA-MB-435 = experiment: Growth inhibition of human MDA-MB-435 cells by sulforhodamine B assay; format: functional
IGROV-1 = experiment: Growth inhibition of human IGROV1 cells by sulforhodamine B assay; format: functional
SH-SY5Y [6] = experiment: Cytotoxicity against human SH-SY5Y cells assessed as reduction of total cellular NAD(P) level; format: functional, cell-based
SH-SY5Y [7] = experiment: Induction of autophagy in human SH-SY5Y cells assessed as LC3/phosphotidylethanolamine coupling after 40 hrs by Western blot analysis; format: functional, cell-based
Procedure, shortened: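 Western blot of LC3-I and LC3-II, with tubulin as reference, in untreated and treated cells exposed to 10 nM compound. Six independent experiments were run, using two LC3 antibodies from different sources.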

NCI-H322M = experiment: Growth inhibition of human NCI-H322M cells by sulforhodamine B assay; format: functional
[8] = read-out: LC50 (the source's name)

O=C(CCCCCCCn1cc(-c2cccnc2)nn1)Nc1ccccc1-c1ccccc1
GI50 (BT-549): 1.7 µM | TGI (BT-549): 39.3 µM | CC50 (BT-549; [8]): > 100 µM | GI50 (PC-3): 0.467 µM | TGI (PC-3): 42.8 µM | CC50 (PC-3; [8]): > 100 µM | GI50 (COLO 205): 1.18 µM | TGI (COLO 205): 36 µM | CC50 (COLO 205; [8]): > 100 µM | GI50 (SNB-75): 29.8 µM | TGI (SNB-75): > 100 µM | CC50 (SNB-75; [8]): > 100 µM | GI50 (RXF 393): 100 µM | TGI (RXF 393): > 100 µM | CC50 (RXF 393; [8]): > 100 µM | GI50 (NCI-H460): 0.724 µM | TGI (NCI-H460): > 100 µM | CC50 (NCI-H460; [8]): > 100 µM | GI50 (OVCAR-4): 31.6 µM | TGI (OVCAR-4): > 100 µM | CC50 (OVCAR-4; [8]): > 100 µM | GI50 (HCT-116): 0.0403 µM | TGI (HCT-116): > 100 µM | CC50 (HCT-116; [8]): > 100 µM | GI50 [1]: 0.913 µM | TGI [1]: 60.6 µM | CC50 [1, 8]: > 100 µM | GI50 (NCI-H23): 15.1 µM | TGI (NCI-H23): > 100 µM | CC50 (NCI-H23; [8]): > 100 µM | GI50 (UACC-257): 13.3 µM | TGI (UACC-257): 30.3 µM | CC50 (UACC-257; [8]): 69.3 µM | GI50 (SNB-19): 0.45 µM | TGI (SNB-19): > 100 µM | CC50 (SNB-19; [8]): > 100 µM | GI50 (UACC-62): 13.3 µM | TGI (UACC-62): 51.4 µM | CC50 (UACC-62; [8]): > 100 µM | GI50 (OVCAR-3): 5.19 µM | TGI (OVCAR-3): > 100 µM | CC50 (OVCAR-3; [8]): > 100 µM | GI50 (HOP-92): 97.4 µM | TGI (HOP-92): > 100 µM | CC50 (HOP-92; [8]): > 100 µM | GI50 (OVCAR-5): 0.268 µM | TGI (OVCAR-5): > 100 µM | CC50 (OVCAR-5; [8]): > 100 µM | Activity (SH-SY5Y [2]): 24% | GI50 (U-251): 0.521 µM | TGI (U-251): > 100 µM | CC50 (U-251; [8]): > 100 µM | GI50 (NCI/ADR-RES): 0.0814 µM | TGI (NCI/ADR-RES): 33.1 µM | CC50 (NCI/ADR-RES; [8]): > 100 µM | GI50 (HCC 2998): 0.7 µM | TGI (HCC 2998): > 100 µM | CC50 (HCC 2998; [8]): > 100 µM | GI50 (SF-268): 24.7 µM | TGI (SF-268): > 100 µM | CC50 (SF-268; [8]): > 100 µM | GI50 (MDA-MB-231): 20.9 µM | TGI (MDA-MB-231): > 100 µM | CC50 (MDA-MB-231; [8]): > 100 µM | Activity (SH-SY5Y [3]): 9.9% | Activity (SH-SY5Y [4]): Active | GI50 (LOX IMVI): 10.1 µM | TGI (LOX IMVI): > 100 µM | CC50 (LOX IMVI; [8]): > 100 µM | GI50 (SF-295): 0.655 µM | TGI (SF-295): > 100 µM | CC50 (SF-295; [8]): > 100 µM | GI50 [5]: 20.4 µM | TGI [5]: > 100 µM | CC50 [5, 8]: > 100 µM | GI50 (CCRF-CEM): 3.28 µM | TGI (CCRF-CEM): > 100 µM | CC50 (CCRF-CEM; [8]): > 100 µM | GI50 (SK-MEL-28): 1.59 µM | TGI (SK-MEL-28): > 100 µM | CC50 (SK-MEL-28; [8]): > 100 µM | GI50 (DU-145): 0.702 µM | TGI (DU-145): > 100 µM | CC50 (DU-145; [8]): > 100 µM | GI50 (HOP-62): 23.8 µM | TGI (HOP-62): > 100 µM | CC50 (HOP-62; [8]): > 100 µM | GI50 (M14): 0.166 µM | TGI (M14): 20.7 µM | CC50 (M14; [8]): > 100 µM | GI50 (MDA-MB-435): 0.399 µM | TGI (MDA-MB-435): 13.3 µM | CC50 (MDA-MB-435; [8]): > 100 µM | GI50 (IGROV-1): 0.272 µM | TGI (IGROV-1): > 100 µM | CC50 (IGROV-1; [8]): > 100 µM | IC50 (SH-SY5Y [6]): 0.003 µM | Activity (SH-SY5Y [7]): Active | GI50 (NCI-H322M): 23.1 µM | TGI (NCI-H322M): > 100 µM | CC50 (NCI-H322M; [8]): > 100 µM
